Source: paper PMC5708134 (Chemical research in toxicology, 2017)
Several values for one entry are separate records, joined by “and”; a condition that tells them apart may be missing. Identical values can stand only once. Entries after “also recorded” stand apart in the source; their conditions may differ.

Key:
Assay type in all cases: biochemical
recombinant human DCXR [1] = target: T1, recombinant human DCXR (Homo sapiens, UniProt Q7Z4W1); test: Diacetyl reduction by recombinant DCXR
recombinant human DCXR [2] = target: T1, recombinant human DCXR; test: L-xylulose reduction by recombinant DCXR, substrate kinetics; settings: for Km / kcat: pH 7.0
How it was run: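 Enzyme: recombinant His-tagged human DCXR from E. coli BL21(DE3), Ni-NTA purified. Reduction was assayed in 100 mM phosphate buffer pH 7.0 and started by adding enzyme. Initial rates of NADPH oxidation were read at 340 nm in a microplate reader. Rates were converted using NAD(P)H calibration curves made in the reaction mix.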

recombinant human DCXR [3] = target: T1, recombinant human DCXR; test: Chemical redox cycling by DCXR; settings: for Km / kcat: redox cycling; for EC50: EC50, half maximal concentration of quinones activating H2O2 production by redox cycling with DCXR, 5 μg/ml recombinant DCXR and 200 μM NADH
recombinant human DCXR [4] = target: T1, recombinant human DCXR; test: Oxygen consumption during DCXR redox cycling; settings: 600 μM NADH, 20 μM 9,10-phenanthrenequinone
How it was run: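 Clark-type oxygen electrode measurements used 16 μg recombinant human DCXR per 0.8 mL reaction. NADH and 9,10-phenanthrenequinone were run first to set a stable baseline, then DCXR was added to start the reaction. Diacetyl was added either after DCXR or at time zero (pretreatment). Short-chain fatty acids were added at set time points during cycling.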

recombinant human DCXR [5] = target: T1, recombinant human DCXR; test: Inhibition of diacetyl reduction by DCXR
How it was run: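 Human DCXR, His-tagged, expressed in E. coli BL21(DE3) with 0.5 mM IPTG (4 h, 37 °C), Ni-NTA purified. 100 μL mixes: 600 μM NADH, 2 mM diacetyl, 1–2 μg DCXR, plus quinone inhibitor. Acetoin formed was quantified by HPLC against a standard calibration curve. Inhibition type and Ki were derived from kinetic analysis.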

recombinant human DCXR [6] = target: T1, recombinant human DCXR; test: Inhibition of quinone redox cycling by DCXR; settings: for Type of inhibition: inhibition of redox cycling with 9,10-phenanthrenequinone
How it was run: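 Assay for redox cycling by His-tagged human DCXR (E. coli-expressed, Ni-NTA purified). Superoxide was measured as acetylated cytochrome c reduction at 550 nm. 100 μL mixes: 50 mM potassium phosphate pH 7.8, 50 μM acetylated cytochrome c, 0.2 mM NADPH, 20 μM 9,10-phenanthrenequinone, 1.2 or 1.6 μg DCXR, varied inhibitor. Competitive Ki was taken from Lineweaver–Burk plots.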

recombinant human DCXR [7] = target: T1, recombinant human DCXR; test: Xylitol dehydrogenation
How it was run: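 Recombinant His-tagged human DCXR (E. coli-expressed, Ni-NTA purified) oxidized xylitol in 0.1 mL reactions: 100 mM glycine buffer pH 9.5, 3 mM MgCl2, NADP+ and xylitol. Reactions were started by adding enzyme. NADPH formation was followed as the absorbance change at 340 nm in a microplate reader.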

[8] = NADPH varied, 2 mM diacetyl fixed, pH 7.0
[9] = NADPH varied, 6 mM xylulose fixed
[10] = NADPH varied, 20 μM 9,10-PQ fixed
[11] = inhibition of diacetyl reduction
[12] = xylulose varied, 0.6 mM NADPH fixed
[13] = Ki, inhibition of diacetyl reduction
[14] = quinone varied, 200 μM NADPH fixed

T1 sequence (Q7Z4W1 whole entry): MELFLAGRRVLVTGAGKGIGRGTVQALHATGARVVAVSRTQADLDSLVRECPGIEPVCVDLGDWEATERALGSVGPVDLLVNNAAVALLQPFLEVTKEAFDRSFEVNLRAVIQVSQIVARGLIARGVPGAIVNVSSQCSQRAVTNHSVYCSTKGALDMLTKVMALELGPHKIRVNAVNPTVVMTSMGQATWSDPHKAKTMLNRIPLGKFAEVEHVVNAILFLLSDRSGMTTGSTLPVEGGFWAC

For `NC(=O)C1=CN([C@@H]2O[C@H](COP(=O)(O)OP(=O)(O)OC[C@H]3O[C@@H](n4cnc5c(N)ncnc54)[C@H](OP(=O)(O)O)[C@@H]3O)[C@@H](O)[C@H]2O)C=CC1` [NADPH], the Vmax (recombinant human DCXR [1]; NADPH at fixed concentration of diacetyl) was 30.9 µM/min, the Km (recombinant human DCXR [1]; [8]) was 90 µM and the kcat (recombinant human DCXR [1]; [8]) was 1.6 S^−1 and 1.60 S^−1. The Km (recombinant human DCXR [2]; [9]) was 24 µM, the kcat (recombinant human DCXR [2]; [9]) was 1.55 S^−1 and the Km (recombinant human DCXR [3]; [10]) was 31 µM. It also gave a kcat (recombinant human DCXR [3]; [10]) of 0.115 s⁻¹.
`CCCC(=O)O` [butyric acid] was tested, and the “Effect on oxygen consumption during redox cycling” value (shortened to “Effect”) (recombinant human DCXR [4]; butyric acid 10 mM) was “Inhibition of oxygen consumption”, the IC50 (recombinant human DCXR [5]) was 950 µM and the IC50 (recombinant human DCXR [6]) was 6800 µM.
For `CC1=CC(=O)c2ccccc2C1=O` [menadione, 2-methyl-1,4-naphthoquinone], the IC50 (recombinant human DCXR [5]) was 52.8 µM, the Ki (recombinant human DCXR [5]) was 24.3 µM and the Type of inhibition (recombinant human DCXR [5]; [11]) was “competitive type of inhibition”. The inhibition at 300 µM (recombinant human DCXR [5]; read-out: Inhibition of DCXR mediated reduction of diacetyl) was > 90%.
`O=C(CO)[C@H](O)[C@@H](O)CO` [L-xylulose] gave a Vmax (recombinant human DCXR [2]; reduction of L-xylulose using NADPH as the cofactor) of 33.8 µM/min, a Km (recombinant human DCXR [2]; [12]) of 503 µM and a kcat (recombinant human DCXR [2]; [12]) of 1.09 S^−1. For the same molecule, the Type of inhibition (recombinant human DCXR [6]) was “competitive inhibitors; also recorded: competitive type inhibition” and the Type of inhibition (recombinant human DCXR [6]; listed as Xylulose) was “competitive”.
`CCCCCC(=O)O` [hexanoic acid] was tested, and the “Effect” value (recombinant human DCXR [4]; hexanoic acid 50 mM) was “Inhibition of oxygen consumption”, the IC50 (recombinant human DCXR [5]) was 6100 µM and the IC50 (recombinant human DCXR [6]) was 36000 µM.
`O=C1C=Cc2ccccc2C1=O` [1,2-naphthoquinone] was tested, and the IC50 (recombinant human DCXR [5]) was 2.9 µM, the Ki (recombinant human DCXR [5]; [13]) was 1.4 µM and 1.35 µM and the Type of inhibition (recombinant human DCXR [5]; [11]) was “competitive”. It also gave an EC50 (recombinant human DCXR [3]) of 1.5 µM.
For `O=C1C(=O)c2ccccc2-c2ccccc21` [9,10-phenanthrenequinone], the IC50 (recombinant human DCXR [5]) was 9.3 µM, the Ki (recombinant human DCXR [5]; [13]) was 4.3 µM and 4.27 µM and the Type of inhibition (recombinant human DCXR [5]; [11]) was “competitive”. It also gave an EC50 (recombinant human DCXR [3]) of 1.7 µM.
In the case of `NC(=O)c1ccc[n+]([C@@H]2O[C@H](COP(=O)([O-])OP(=O)(O)OC[C@H]3O[C@@H](n4cnc5c(N)ncnc54)[C@H](OP(=O)(O)O)[C@@H]3O)[C@@H](O)[C@H]2O)c1` [NADP(+)], the kcat (recombinant human DCXR [7]; NADP(+) varied, 200 mM xylitol fixed) is reported as 1.7 S^−1, the Km (recombinant human DCXR [7]; NADP(+) varied, 200 mM xylitol fixed, 100 mM glycine buffer with 3 mM MgCl2) is reported as 110 µM and the Vmax (recombinant human DCXR [7]; oxidation of xylitol using NADP+ as the cofactor) is reported as 70.9 µM/min.
With `O=C1C=CC(=O)c2ccccc21` [1,4-naphthoquinone] the IC50 (recombinant human DCXR [5]) was 11.8 µM, the Ki (recombinant human DCXR [5]) was 5.4 µM and the Type of inhibition (recombinant human DCXR [5]; [11]) was “competitive”. For the same molecule, the EC50 (recombinant human DCXR [3]) was 5.4 µM, the Km (recombinant human DCXR [3]; [14]) was 10.8 µM and the kcat (recombinant human DCXR [3]; [14]) was 0.0283 s⁻¹.
With `CC(=O)C(C)=O` [diacetyl, 2,3-butanedione] the kcat (recombinant human DCXR [1]; diacetyl varied, 200 μM NADPH fixed, pH 7.0) was 5.80 S^−1, the “Effect” value (recombinant human DCXR [4]; diacetyl 5 mM) was “Inhibition of oxygen consumption” and the Ki (recombinant human DCXR [6]) was 190 µM. The Type of inhibition (recombinant human DCXR [6]) was “competitive inhibitors; also recorded: competitive type inhibition”, the Type of inhibition (recombinant human DCXR [6]; listed as Diacetyl) was “competitive” and the inhibition at 5000 µM (recombinant human DCXR [6]; read-out: Inhibition of menadione-stimulated superoxide anion formation) was ~75%.
With `CCCCC(=O)O` [pentanoic acid] the IC50 (recombinant human DCXR [5]) was 4400 µM and the IC50 (recombinant human DCXR [6]) was 28400 µM.
`CCCCCCC(=O)O` [heptanoic acid] showed an IC50 (recombinant human DCXR [5]) of 19900 µM and an IC50 (recombinant human DCXR [6]) of 25100 µM.
